Data reported in ChEMBL document CHEMBL3112517, “Identification of dihydrostilbenes in Pholidota chinensis as a new scaffold for GABAA receptor modulators” (Bioorg Med Chem, 2014).

Legend:
Format in all cases: cell-based
[1] = molecular target: GABA-A receptor; alpha-1/beta-3/gamma-2 (Homo sapiens) (UniProt P14867+P18507+P28472); assay: Modulation of GABAA alpha1beta3gamma2S receptor (unknown origin) expressed in Xenopus laevis oocytes assessed as potentiation of EC3 to 10 GABA-induced chloride ion current at holding potential -70 mV 1 to 300 uM by two-microelectrode voltage clamp assay relative to GABA-treated control
[2] = molecular target: T1, GABA A receptor alpha-2/beta-2/gamma-2 (Homo sapiens, UniProt P18507+P47869+P47870); assay: Modulation of GABAA alpha2beta2gamma2S receptor (unknown origin) expressed in Xenopus laevis oocytes assessed as potentiation of EC3 to 10 GABA-induced chloride ion current at holding potential -70 mV by two-microelectrode voltage clamp assay
T1 sequence (P47870 whole entry): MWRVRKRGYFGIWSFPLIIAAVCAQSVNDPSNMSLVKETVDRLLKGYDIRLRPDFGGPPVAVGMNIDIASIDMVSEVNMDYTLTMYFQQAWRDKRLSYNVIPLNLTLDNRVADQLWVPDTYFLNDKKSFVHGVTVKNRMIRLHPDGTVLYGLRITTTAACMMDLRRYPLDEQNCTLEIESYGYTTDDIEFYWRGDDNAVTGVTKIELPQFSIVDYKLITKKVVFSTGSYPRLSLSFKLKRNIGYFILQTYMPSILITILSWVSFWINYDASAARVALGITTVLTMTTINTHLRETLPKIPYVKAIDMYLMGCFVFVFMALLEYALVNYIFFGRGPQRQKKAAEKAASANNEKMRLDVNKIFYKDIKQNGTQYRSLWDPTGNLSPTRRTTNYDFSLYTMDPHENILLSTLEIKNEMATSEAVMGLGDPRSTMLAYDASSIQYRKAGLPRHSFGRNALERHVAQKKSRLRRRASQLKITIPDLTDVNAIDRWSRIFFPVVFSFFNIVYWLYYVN
T1 sequence (P18507 whole entry): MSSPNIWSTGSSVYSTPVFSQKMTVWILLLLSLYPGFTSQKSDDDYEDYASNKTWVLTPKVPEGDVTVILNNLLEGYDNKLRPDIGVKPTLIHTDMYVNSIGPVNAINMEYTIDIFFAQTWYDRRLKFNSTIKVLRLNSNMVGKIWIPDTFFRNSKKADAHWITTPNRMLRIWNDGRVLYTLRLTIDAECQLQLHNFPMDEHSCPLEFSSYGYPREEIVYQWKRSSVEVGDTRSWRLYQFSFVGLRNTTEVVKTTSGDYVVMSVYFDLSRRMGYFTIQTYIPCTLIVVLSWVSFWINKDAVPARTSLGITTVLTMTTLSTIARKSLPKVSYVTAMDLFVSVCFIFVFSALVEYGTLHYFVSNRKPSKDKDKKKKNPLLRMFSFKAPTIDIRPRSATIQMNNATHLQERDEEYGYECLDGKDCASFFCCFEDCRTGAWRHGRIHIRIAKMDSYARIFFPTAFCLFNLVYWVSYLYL
T1 sequence (P47869 whole entry): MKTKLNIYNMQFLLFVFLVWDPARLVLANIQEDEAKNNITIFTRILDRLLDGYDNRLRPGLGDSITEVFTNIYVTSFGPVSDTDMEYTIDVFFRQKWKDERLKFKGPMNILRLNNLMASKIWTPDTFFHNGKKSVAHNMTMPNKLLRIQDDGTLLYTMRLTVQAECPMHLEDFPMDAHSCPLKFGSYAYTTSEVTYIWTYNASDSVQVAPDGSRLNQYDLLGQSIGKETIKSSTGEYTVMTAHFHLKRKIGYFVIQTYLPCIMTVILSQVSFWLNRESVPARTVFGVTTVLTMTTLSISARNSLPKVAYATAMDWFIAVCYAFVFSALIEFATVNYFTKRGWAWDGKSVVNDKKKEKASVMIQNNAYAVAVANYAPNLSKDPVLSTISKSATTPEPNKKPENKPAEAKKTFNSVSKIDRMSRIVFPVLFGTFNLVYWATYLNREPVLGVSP

[3] = species on record: Rattus norvegicus; assay: Allosteric modulation of rat GABAA alpha1beta2gamma2S receptor expressed in Xenopus laevis oocytes assessed as potentiation of GABA-induced chloride ion current at holding potential -70 mV at 100 uM by two-microelectrode voltage clamp assay relative to GABA-treated control
Procedure, shortened: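 Stage V–VI Xenopus laevis oocytes were injected with 50 nL of rat α1, β2 and γ2S cRNA mixed 1:1:10 (about 300–3000 pg/nL per subunit), stored at 18 °C in ND96, and recorded on days 1–5. Two-electrode clamp was at −70 mV in pH 7.4 HEPES bath. Compound was applied by fast perfusion with GABA EC3–10, in 1% DMSO final. Enhancement = I(GABA+Comp)/IGABA − 1.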

[4] = molecular target: T2, GABA-A receptor; alpha-1/beta-3/gamma-2 (Homo sapiens, UniProt P14867+P18507+P28472); assay: Modulation of GABAA alpha1beta3gamma2S receptor (unknown origin) expressed in Xenopus laevis oocytes assessed as potentiation of EC3 to 10 GABA-induced chloride ion current at holding potential -70 mV by two-microelectrode voltage clamp assay
T2 sequence (P14867 whole entry): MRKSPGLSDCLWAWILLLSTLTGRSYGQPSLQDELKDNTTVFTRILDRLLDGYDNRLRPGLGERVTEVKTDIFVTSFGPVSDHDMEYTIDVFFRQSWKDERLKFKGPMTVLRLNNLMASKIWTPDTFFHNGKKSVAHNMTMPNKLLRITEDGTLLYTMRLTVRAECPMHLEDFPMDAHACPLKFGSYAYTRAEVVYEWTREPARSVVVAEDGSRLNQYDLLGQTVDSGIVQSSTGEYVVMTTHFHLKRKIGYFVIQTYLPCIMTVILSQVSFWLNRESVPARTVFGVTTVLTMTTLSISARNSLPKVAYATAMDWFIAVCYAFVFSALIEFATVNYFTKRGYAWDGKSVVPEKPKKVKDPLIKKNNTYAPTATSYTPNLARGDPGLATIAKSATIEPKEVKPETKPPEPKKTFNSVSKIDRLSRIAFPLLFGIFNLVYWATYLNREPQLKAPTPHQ
T2 sequence (P18507 whole entry): T1 sequence (P18507 whole entry)
T2 sequence (P28472 whole entry): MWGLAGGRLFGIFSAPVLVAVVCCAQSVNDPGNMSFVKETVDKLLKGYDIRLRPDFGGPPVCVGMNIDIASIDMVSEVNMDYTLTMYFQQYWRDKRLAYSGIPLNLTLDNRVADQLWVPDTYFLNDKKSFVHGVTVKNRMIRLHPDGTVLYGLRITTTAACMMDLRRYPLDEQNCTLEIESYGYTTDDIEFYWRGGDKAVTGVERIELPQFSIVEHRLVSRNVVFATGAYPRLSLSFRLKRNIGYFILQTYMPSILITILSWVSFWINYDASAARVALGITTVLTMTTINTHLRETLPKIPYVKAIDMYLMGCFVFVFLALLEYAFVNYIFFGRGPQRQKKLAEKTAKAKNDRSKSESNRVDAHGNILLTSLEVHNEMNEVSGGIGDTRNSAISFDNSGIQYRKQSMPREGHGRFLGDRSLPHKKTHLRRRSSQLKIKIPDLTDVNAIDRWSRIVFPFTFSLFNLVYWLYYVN

Imax [1]: 1250% | EC50 [2]: 80.8 µM | Activity [3]: 628% | EC50 [4]: 67.2 µM
SMILES: COc1cc(O)cc(CCc2cccc(O)c2)c1 [BATATASIN III]
